DNMT1 inh: human DNMT1 methyltransferase inhibitors, primary screen, biochemical, molecular beacon, fluorescence, HinP1I cleavage, uHTS; DNA (cytosine-5)-methyltransferase 1 (Homo sapiens), P26358; inhibition (reported as % activation of signal), % at 10 µM; actives 0.83% (n = 360,000); AID 588458, 2011; in the data active means inhibition above about 50%
SUMO1-SIM PPI: modulators of SUMO1 protein-protein interactions, primary screen, biochemical, uHTS; AID 602429, 2012; SUMO1 binding to a labelled peptide, TR-FRET, 1 h; actives 0.33% (n = 360,000); Small ubiquitin-related modifier 1 (Homo sapiens), P63165; inhibition, % at 20 µM; in the data active means inhibition above about 37%
Target sequence (P63165 whole entry, looked up): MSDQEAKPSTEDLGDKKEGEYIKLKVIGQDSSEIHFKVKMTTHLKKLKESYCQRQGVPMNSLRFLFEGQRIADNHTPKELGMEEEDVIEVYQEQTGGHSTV
STEP inh: STEP phosphatase inhibitors, primary screen, biochemical, fluorescence intensity, uHTS. AID 588621, 2011. actives 0.25% (n = 360,000). Tyrosine-protein phosphatase non-receptor type 5 (Homo sapiens), P54829. recombinant STEP, OMFP fluorogenic substrate. inhibition, % at 20 µM;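 active means inhibition at 20 µM, scaled per plate between control wells, above about 37%, limit read from the data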;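 further: 0% = DMSO with enzyme and substrate and 100% = substrate only without enzyme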
Target sequence (P54829 whole entry, looked up): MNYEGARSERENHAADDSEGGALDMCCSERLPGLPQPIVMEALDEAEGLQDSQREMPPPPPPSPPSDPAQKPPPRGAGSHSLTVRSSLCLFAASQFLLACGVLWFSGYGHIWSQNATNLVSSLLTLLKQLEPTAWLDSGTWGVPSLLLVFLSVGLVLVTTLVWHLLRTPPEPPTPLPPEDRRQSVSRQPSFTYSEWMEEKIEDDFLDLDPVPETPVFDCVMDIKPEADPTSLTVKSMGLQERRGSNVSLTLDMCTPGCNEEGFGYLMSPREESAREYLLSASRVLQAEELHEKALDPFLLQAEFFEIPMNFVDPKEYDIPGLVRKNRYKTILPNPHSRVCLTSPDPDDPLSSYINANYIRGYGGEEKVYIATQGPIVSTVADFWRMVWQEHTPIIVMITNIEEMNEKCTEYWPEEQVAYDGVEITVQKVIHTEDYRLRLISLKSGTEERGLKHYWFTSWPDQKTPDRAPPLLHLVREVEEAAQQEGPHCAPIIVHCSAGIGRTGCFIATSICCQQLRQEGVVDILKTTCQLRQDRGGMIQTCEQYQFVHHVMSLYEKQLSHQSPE
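Also added – OMFP at 25 µM · Test system – STEP tyrosine phosphatase · Technique – FITC-channel fluorescence of OMFP product · Schedule – 20 min at room temperature, dark · Evaluation – control-normalized % inhibition with plate pattern correction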
Scp1 inh: Scp-1 phosphatase inhibitors, primary screen, biochemical, colorimetric, uHTS. inhibition, % at 20 µM. Recombinant Scp1, phosphopeptide, malachite green phosphate absorbance. AID 493091, 2011. actives 0.88% (n = 340,000);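 active means inhibition above about 50% at 20 µM, limit read from the data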;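 further: plate controls were DMSO wells with enzyme for no effect and wells lacking enzyme for full effect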
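System: SCP-1 catalytic domain; Reagent: Phospho 17-mer peptide substrate; Doses: one concentration, 20 µM, with 1.0% DMSO; Incubation: 45 min room-temperature reaction, 5 min colour, 30 min stabiliser; Signal: Phosphate-binding colour reagent, absorbance read at 630 nm.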
NadD block: inhibitors of S. aureus NadD, primary screen, biochemical, colorimetric, uHTS; actives 0.78% (n = 360,000); inhibition, % at 20 µM; purified NadD enzyme, colorimetric absorbance read-out; Nicotinate-nucleotide adenylyltransferase NadD (Staphylococcus aureus N315); AID 602399, 2012; in the data active means inhibition above about 26%
LMPTP inh: LMPTP phosphatase inhibitors, primary screen, biochemical, fluorescence intensity, uHTS | Low molecular weight phosphotyrosine protein phosphatase (Homo sapiens), P24666 | recombinant LMPTP-A, OMFP fluorogenic substrate | inhibition, % at 20 µM | actives 0.22% (n = 360,000) | AID 651560, 2012;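 active means compounds that cut the enzyme signal by at least half of the control window in the single-dose screen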;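 further: plate controls were DMSO wells with enzyme plus substrate for no effect and substrate without enzyme for full effect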
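Test system – LMPTP-A phosphatase enzyme · Quantity – 0.625 nM LMPTP-A final · Reagent – OMFP substrate, 400 µM final · Dosing – one test concentration per compound, 20 µM, with 3% DMSO overall · Timing – 50 min enzyme reaction at room temperature, protected from light · Detection – fluorescence intensity · Controls – substrate-only low control, DMSO enzyme-plus-substrate high control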
NadD inh conf: inhibitors of S. aureus NadD, confirmation, biochemical, colorimetric, single concentration; actives 13% (n = 2,000); inhibition, % at 20 µM; AID 624309, 2012; shares compounds with NadD block; purified S. aureus NadD, colorimetric enzyme assay; in the data active means inhibition mostly above about 42%, no sharp cut-off; inactive means mostly below about 42%
Active calls of the source: *; nt = not tested or not shown. An excerpt weighted towards active compounds, which were near 2.4% of everything screened.

SMILES	DNMT1 inh	SUMO1-SIM PPI	STEP inh	Scp1 inh	NadD block	LMPTP inh	NadD inh conf
Cc1[nH]c(=O)[nH]c(=O)c1S(=O)(=O)Nc1cccc([N+](=O)[O-])c1C	1.0	-0.2	1.3	-3.0	-0.8	0.0	nt
CCOc1cc(/C=N\Nc2ccc([N+](=O)[O-])cc2)ccc1OCC(=O)Nc1ccc(C)c(C)c1	41.5	-13.7	-7.0	-0.3	43.6*	2.6	3.1
C#CCOC(=O)CCCC(=O)NCCCCCCCC	4.8	-1.0	-0.9	5.6	2.8	-0.4	nt
COc1cc2c(cc1NC(=O)c1cc(-c3ccncc3)nc3ccccc13)oc1ccccc12	44.4	-0.9	2.8	13.0	47.6*	8.9	5.1
Cc1nc2ccc(-c3nc4ccc(N)cc4[nH]3)cc2[nH]1	-23.9	8.7	5.2	-5.0	45.4*	4.7	20.2
O=C1NC[C@H](Cc2ccc(O)cc2)N(C[C@@H]2CCCN2C[C@H](Cc2ccccc2)N2C[C@H](Cc3ccccc3)N(CC3CCCCCC3)C(=O)C2=O)C1=O	nt	3.8	nt	nt	52.2*	16.9	43.0
Nc1ccccc1Sc1nc2ccccc2[nH]1	-13.7	-2.2	-3.1	12.5	34.5*	-0.3	34.1
Cc1ccccc1Nc1nc(-c2sc(NC(=O)c3ccco3)nc2C)cs1	-28.4	9.2	-2.6	-3.8	32.4*	0.9	34.2
Cc1cccc(NC(=O)c2nc[nH]c2C(=O)Nc2ccccc2[N+](=O)[O-])c1	22.7	-1.8	0.3	-8.0	31.2*	0.5	3.4
C=CCn1c(Oc2ccc(C=O)cc2OCC)nc2c1c(=O)n(C)c(=O)n2C	-0.2	-3.4	1.1	-4.5	-0.1	-1.1	nt
CCOc1cc(/C=N/NC(=O)c2ccc(-c3csc(Nc4ccc(C)cc4)n3)cc2)ccc1OCC(=O)O	77.5*	18.7	83.6*	66.2*	53.2*	91.6*	27.3
Cc1csc(=O)n1CC(=O)OCC(=O)c1ccc(Br)cc1	0.8	-1.2	-2.5	-11.8	0.6	0.6	nt
CCN(CC)S(=O)(=O)c1cccc(NC(=O)C2SC(=Nc3ccc(C)cc3C)C(C(=O)NCC3CCCO3)=C2N)c1 (stereo unspecified)	-14.8	-3.2	-1.8	-2.2	36.8*	3.5	27.7
O=C(O)c1cccc(-n2cccc2/C=C2/NC(=O)N(c3ccc(Cl)cc3)C2=O)c1	86.7*	106.5*	93.9*	80.6*	42.6*	81.4*	61.1*
CCOc1ccc(CN(CC)C(=O)c2ccc3c(c2)[nH]c(=O)c(=O)n3CC)cc1OC	0.4	4.0	-1.2	-5.5	5.8	-1.3	nt
CC(C)CCC[C@](C)(O)c1ccc(C(=O)O)cc1O	nt	5.1	nt	nt	-2.0	-1.1	nt
C#CCOCCOCCOCCNc1nc(N2CCN(C(=O)CCCCCCCCCCNC(=O)[C@@H](CCSC)n3cc(CCO)nn3)CC2)nc(N2CCN(C(=O)CCCCCCCCCCNC(=O)[C@H]([C@@H](C)CC)n3cc(CCCCCN)nn3)CC2)n1	nt	nt	nt	32.5	nt	nt	nt
Cc1cc(-c2csc(NC(=O)c3ccc(C#N)cc3)n2)c(C)n1Cc1ccco1	9.8	6.8	0.9	4.3	33.8*	0.2	24.5
CC(C)Nc1nc(-c2ccccc2F)c2sc(-c3ccccc3)cc2n1	-9.2	-4.0	-1.0	nt	4.4	3.8	nt
O=C(CSc1nc2ccc(NC(=O)CSc3nnnn3-c3ccccc3)cc2s1)Nc1ccccc1	49.6	0.4	3.7	-8.3	38.9*	-0.5	19.8
COc1ccc(-c2cc(C(=O)Nc3ccc(S(=O)(=O)Nc4ncccn4)cc3)c3ccccc3n2)cc1	-1.0	-3.8	-0.7	5.8	21.6	3.7	nt
Nc1ccc(-c2nc3ccc(N)cc3[nH]2)cc1	-17.5	11.4	-3.8	-10.6	66.1*	26.8	22.8
COc1ccccc1C1CCCN1Cc1nc(-c2ccc(C)s2)oc1C (stereo unspecified)	-1.2	-2.0	0.8	-5.0	0.6	1.8	nt
C/C(=N\NC(=O)c1cc(-c2cccc([N+](=O)[O-])c2)n[nH]1)c1ccc(F)cc1	2.9	-9.9	3.3	-8.9	2.6	6.7	nt
CCOC(=O)c1c(-c2ccccc2Cl)csc1NC(=O)CSc1nc(C)cc(=O)[nH]1	4.9	8.5	0.5	-8.2	27.6*	1.6	55.3*
SMILES	DNMT1 inh	SUMO1-SIM PPI	STEP inh	Scp1 inh	NadD block	LMPTP inh	NadD inh conf
Cc1cc(-c2nnc(SCC(=O)Nc3cccc(F)c3)n2N)n[nH]1	1.1	0.4	1.9	-8.2	4.0	-1.1	nt
CC(C)C[C@H]1CNC(=S)N1C[C@H]1CCCN1C[C@H](Cc1ccc(O)cc1)N1C[C@H](Cc2ccccc2)N(CC2CCCCCC2)C1=S	-13.3	0.8	4.4	nt	17.7	6.1	nt
CCNc1nc(NCC)n2c(SCC(=O)Nc3cccc(F)c3)nnc2n1	13.6	10.0	4.3	36.2	7.0	0.9	nt
COc1cc(NC(=S)NCCC(c2ccccc2)c2ccccc2)cc(OC)c1	-10.2	-4.3	2.2	-10.4	-5.9	2.1	nt
Cc1ccc(C(=O)c2oc3ccccc3c2NC(=O)c2cc(-c3ccccc3O)n[nH]2)cc1	1.6	3.6	-0.1	-11.7	34.1*	1.4	4.6
O=[N+]([O-])c1cc(S(=O)(=O)Nc2ccc(Cl)cc2)ccc1N/N=C/c1ccncc1	-1.2	-11.9	2.3	-0.9	47.0*	1.0	24.5
